According to PMC10412738 (Cell reports, 2023):

Experiments:
Y79 cells [1] = assay: Cell proliferation; format: cell-based; conditions: for growth arrest following SFRP2 silencing, Wnt inhibitors: 1 μM, SFRP2 siRNA
Summary of the method: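 SFRP2 or control siRNA transfected with Lipofectamine RNAiMAX, then cells given recombinant human SFRP2 at 250 ng/mL or left untreated. Proliferation tracked by IncuCyte live-cell imaging. RB383 were grown in IMDM with 10% FBS, 10 μg/mL insulin and 55 μM β-mercaptoethanol; Y79 in RPMI-1640 with 10% FBS.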

RB383 cells = assay: Cell proliferation; format: cell-based; conditions: for inhibition of proliferation: RB383 cells, 1 μg/mL, IncuCyte
[2] = system: NO production in RB383 cells; assay: NO production, nitrate/nitrite colorimetric assay, RB383; format: cell-based; conditions: n = 3; for NO production following SFRP2 silencing: CM, 12 h; for NO production: RB383 cells, 1 μg/mL, NO in the CM
Summary of the method: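 Test peptides (12-mer SFRP2 binders from phage display) added to RB383 at 1 μg/mL. At the indicated time points, NO in the conditioned medium was measured by nitrite/nitrate colorimetric assay; n = 3.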

NOS2 RNA in RB383 cells = assay: NOS2 RNA by qRT-PCR, RB383; format: cell-based; conditions: n = 3; for NOS2 RNA induction following SFRP2 silencing: 12 h; for NOS2 RNA induction: RB383 cells, 1 μg/mL, qRT-PCR
[3] = system: phosphorylated CREB (phospho-serine 133) in RB383 cells; assay: Phosphorylated CREB by immunoblotting, RB383; format: cell-based; conditions: for phosphorylated CREB induction: RB383 cells, 1 μg/mL, immunoblotting
retinoblastoma cells = assay: Rescue of growth inhibition following SFRP2 silencing; format: cell-based; conditions: SFRP2 siRNA
Summary of the method: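 Retinoblastoma cell lines transfected with SFRP2 or control siRNA (RNAiMAX), then exposed to 5 μM NS-2028 (sGC inhibitor) or 2.5 μM KT5823 (PKG inhibitor), or left untreated. Proliferation measured by IncuCyte live-cell imaging.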

p21 in RB383 cells = assay: p21 induction following SFRP2 silencing, immunoblotting, RB383; format: cell-based; conditions: 1 μM carboxy-PTIO, 5 μM NS-2028, or 2.5 μM KT5823
Summary of the method: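 In RB383 cells transfected with SFRP2 or control siRNA, treatment was none, 1 μM carboxy-PTIO, 5 μM NS-2028 or 2.5 μM KT5823. p21 protein was then assessed by SDS-PAGE immunoblotting of whole-cell lysate.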

[4] = system: NO production in Y79 cells; assay: NO production, nitrate/nitrite colorimetric assay, Y79; format: cell-based; conditions: 2 μM, CM and cell lysate, n = 3
Summary of the method: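 Y79 retinoblastoma cells were exposed to a small-molecule SFRP inhibitor at 2 μM. At the indicated times, NO production was measured in conditioned medium and in cell lysate by nitrite/nitrate colorimetric assay. n = 3; data given as mean ± SEM.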

SFRP1 = conditions: cited from earlier work
[5] = system: SFRP2 RNA in retinoblastoma cells; assay: SFRP2 RNA silencing in retinoblastoma; format: cell-based; conditions: n = 3
[6] = system: ARPE-19 retinal pigment epithelial cells; assay: Cell proliferation; format: cell-based, human; conditions: 1 μg/mL, IncuCyte
[7] = biological target: Recombinant human CXADR protein (3336-CX-050, R&D Systems) (human) (UniProt P78310); assay: MST
recombinant CXADR = assay: Microscale thermophoresis of SFRP2-CXADR interaction; format: binding, human; conditions: read-out: KD of SFRP2-CXADR interaction, labeled CXADR, PBS/0.005% Tween 20, 30-min incubation at room temperature, Monolith NT.115
Summary of the method: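 Recombinant human CXADR was fluorescently labelled with the RED-NHS second-generation dye kit. It was mixed with recombinant human SFRP2, incubated, and loaded into capillary chips. KD was derived from microscale thermophoresis affinity analysis.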

[8] = system: CXADR-overexpressing Y79 cells; assay: Cell proliferation of CXADR-overexpressing Y79 cells; format: cell-based; conditions: 250 ng/mL recombinant SFRP2
Summary of the method: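 Y79 cells were infected with pCDH1-puro lentivirus (made in 293T) carrying CXADR cDNA or empty vector, then selected in 5 μg/mL puromycin for 48 h. Expression was checked by anti-CXADR immunoblot. Cells were treated with recombinant SFRP2 at 250 ng/mL or left untreated, and proliferation was monitored by IncuCyte.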

[9] = system: NO production in CXADR-overexpressing Y79 cells; assay: NO production in CXADR-overexpressing Y79 cells; format: cell-based; conditions: 250 ng/mL recombinant SFRP2, n = 3
CXADR = assay: Co-immunoprecipitation of SFRP2 with endogenous CXADR in 293T cells; format: binding; conditions: C-terminally FLAG-tagged SFRP2, 293T cells
Summary of the method: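 FLAG-tagged constructs (C-terminally FLAG-tagged SFRP2 in pcDNA3) were transfected by calcium phosphate co-precipitation into 293T cells grown in DMEM with 10% fetal bovine serum. Anti-FLAG immunoprecipitation was followed by SDS-PAGE and anti-CXADR immunoblotting for endogenous CXADR.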

Y79 cells [10] = assay: Ligand-binding assay of SFRP2-FLAG to Y79 cells; conditions: anti-FLAG immunoblotting after washing
Summary of the method: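 C-terminally FLAG-tagged SFRP2 was secreted from transfected 293T cells. It was incubated with Y79 cells previously transfected (Lipofectamine RNAiMAX) with CXADR siRNA or control siRNA. Cells were washed to remove unbound protein and lysed. Whole-cell lysate went to SDS-PAGE and anti-FLAG immunoblotting. CXADR knockdown was confirmed by immunoblotting.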

Question: With CC(=O)N[C@@H](C(=O)O)C(C)(C)SN=O (racemic) [SNAP] as the molecule, how does the “retinoblastoma growth, NO donor” value (Y79 cells [1]; concentrations in figure, IncuCyte) read?
Answer: Its value is “inhibited retinoblastoma growth in a dose-dependent manner”.

Question: For O=S(=O)(NCCNC/C=C/c1ccc(Br)cc1)c1cccc2cnccc12 [H89], which “growth inhibition following SFRP2 silencing” value (RB383 cells; RB383, 5 μM H89, SFRP2 siRNA) is on record?
Answer: Its value is “abolished”.

Question: What about the “NO production following SFRP2 silencing” value ([2]; RB383, 5 μM H89, SFRP2 siRNA) of the same molecule?
Answer: The value was “abolished”.

Question: And the “NOS2 RNA induction following SFRP2 silencing” value (NOS2 RNA in RB383 cells; RB383, 5 μM H89, SFRP2 siRNA)?
Answer: The value was “abolished”.

Question: And the “CREB phosphorylation following SFRP2 silencing” value ([3]; RB383, 5 μM H89, SFRP2 siRNA, 48 h)?
Answer: The value was “abolished CREB phosphorylation”.

Question: Which “growth arrest following SFRP2 silencing, Wnt inhibitors” value (Y79 cells [1]) does the source give for O=C(CSc1nc2c(c(=O)n1-c1ccccc1)SCC2)Nc1ccc(-c2ccccc2)cn1 [IWP-L6] here?
Answer: Its value is “did not rescue the growth arrest of retinoblastoma cells following SFRP2 silencing”.

Question: For COC(=O)[C@@]1(OC)C[C@H]2O[C@]1(C)n1c3ccccc3c3c4c(c5c6ccccc6n2c5c31)C(=O)N(C)C4 [KT5823], which “growth inhibition following SFRP2 silencing (rescue), PKG inhibitor” value (retinoblastoma cells; 2.5 μM) is on record?
Answer: The value was “abolished”.

Question: And the “p21 induction following SFRP2 silencing” value (p21 in RB383 cells)?
Answer: The value was “abolished”.

Question: Which “growth inhibition following SFRP2 silencing (rescue), pan-NOS inhibitor” value (retinoblastoma cells; concentrations in figure) does the source give for [H]/N=C(/NC)NCCC[C@H](N)C(=O)O [L-NMMA] here?
Answer: The value was “abolished growth inhibition following SFRP2 silencing”.

Question: For Nc1ncc2c(n1)CC(c1ccco1)CC2=O (stereo not drawn) [NKY80], which “growth inhibition following SFRP2 silencing” value (RB383 cells; RB383, 1 μM NKY80, SFRP2 siRNA) is on record?
Answer: Its value is “abolished”.

Question: And the “NO production following SFRP2 silencing” value ([2]; RB383, 1 μM NKY80, SFRP2 siRNA)?
Answer: The value was “abolished”.

Question: And the “NOS2 RNA induction following SFRP2 silencing” value (NOS2 RNA in RB383 cells; RB383, 1 μM NKY80, SFRP2 siRNA)?
Answer: Its value is “abolished NOS2 induction”.

Question: With O=c1onc2n1-c1cc(Br)ccc1OC2 [NS-2028] as the molecule, how does the “growth inhibition following SFRP2 silencing (rescue), sGC inhibitor” value (retinoblastoma cells; 5 μM) read?
Answer: Its value is “abolished”.

Question: And the “p21 induction following SFRP2 silencing” value (p21 in RB383 cells)?
Answer: Its value is “abolished”.

Question: With O=S(=O)(NC1CCNCC1)c1cc(S(=O)(=O)c2ccccc2)ccc1C(F)(F)F [WAY-316606] as the molecule, how does the inhibition of proliferation (Y79 cells [1]; dose range in figure, IncuCyte) read?
Answer: Its inhibition of proliferation is “efficiently inhibited retinoblastoma cell proliferation in a dose-dependent manner”.

Question: And the NO generation [4]?
Answer: Its NO generation is “rapidly induces NO generation in retinoblastoma cells”.

Question: What about the “inhibition of SFRP1” value (SFRP1) of the same molecule?
Answer: Its value is “potent inhibitor of SFRP1”.

Question: Which “growth arrest following SFRP2 silencing, Wnt inhibitors” value (Y79 cells [1]) does the source give for Oc1nc(-c2ccc(C(F)(F)F)cc2)nc2c1CSCC2 [XAV939] here?
Answer: Its value is “did not rescue the growth arrest of retinoblastoma cells following SFRP2 silencing”.

Question: Which results are given for CC1(C)N([O])C(c2ccc(C(=O)O)cc2)=[N+]([O-])C1(C)C [carboxy-PTIO]?
Answer: growth inhibition following SFRP2 silencing (rescue), NO scavenger (retinoblastoma cells; 1 μM, all five retinoblastoma cell lines): completely abolished SFRP2 silencing-induced growth inhibition in all five retinoblastoma cell lines; p21 induction following SFRP2 silencing (p21 in RB383 cells): abolished; effect on SFRP2 silencing [5]: did not affect SFRP2 silencing

Question: For HGWASLLNYSWY [peptide II], which inhibition of proliferation (RB383 cells) is on record?
Answer: Its inhibition of proliferation is “strongly inhibited proliferation of retinoblastoma cells”.

Question: And the NO production [2]?
Answer: Its NO production is “rapidly induced”.

Question: What about the inhibition of proliferation (Y79 cells [1]; 1 μg/mL, IncuCyte) of the same molecule?
Answer: The inhibition of proliferation was “strongly inhibited proliferation of retinoblastoma cells”.

Question: What about the “NOS2 RNA induction” value (NOS2 RNA in RB383 cells) of the same molecule?
Answer: The value was “rapidly induced”.

Question: And the “phosphorylated CREB induction” value [3]?
Answer: Its value is “rapidly induced phosphorylated CREB”.

Question: And the “growth of ARPE-19 cells” value [6]?
Answer: Its value is “do not inhibit the growth of retinal pigment epithelial cells”.

Question: Which inhibition of proliferation (RB383 cells) does the source give for HNPFTFFGPMFY [peptide I] here?
Answer: The inhibition of proliferation was “strongly inhibited proliferation of retinoblastoma cells”.

Question: And the NO production [2]?
Answer: Its NO production is “rapidly induced”.

Question: And the inhibition of proliferation (Y79 cells [1]; 1 μg/mL, IncuCyte)?
Answer: The inhibition of proliferation was “strongly inhibited proliferation of retinoblastoma cells”.

Question: What about the “NOS2 RNA induction” value (NOS2 RNA in RB383 cells) of the same molecule?
Answer: The value was “rapidly induced”.

Question: And the “phosphorylated CREB induction” value [3]?
Answer: Its value is “rapidly induced phosphorylated CREB”.

Question: And the “growth of ARPE-19 cells” value [6]?
Answer: Its value is “do not inhibit the growth of retinal pigment epithelial cells”.

B1: Recombinant human SFRP2 protein (6838-FR-025, R&D Systems) (ligand)
chain: LFLFGQPDFSYKRSNCKPIPANLQLCHGIEYQNMRLPNLLGHETMKEVLEQAGAWIPLVMKQCHPDTKKFLCSLFAPVCLDDLDETIQPCHSLCVQVKDRCAPVMSAFGFPWPDMLECDRFPQDNDLCIPLASSDHLLPATEEAPKVCEACKNKNDDDNDIMETLCKNDFALKIKVKEITYINRDTKIILETKSKTIYKLNGVSERDLKKSVLWLKDSLQCTCEEMNDINAPYLVMGQKQGGELVITSVKRWQKGQREFKRISRSIRKLQC
Question: Which Kd [7] does the source give for B1 here?
Answer: Its Kd is 11.9 nM.

B2: recombinant SFRP2: Recombinant human SFRP2 protein (R&D Systems) (protein)
chain: B1 chain
modifications: left off: FLAG, C-terminal, kept
Question: Which Kd (recombinant CXADR) does the source give for B2 here?
Answer: The Kd was 11.9 nM.

Question: What about the “proliferation of CXADR-overexpressing cells” value [8] of the same molecule?
Answer: Its value is “rescue of proliferation”.

Question: What about the “NO generation in CXADR-overexpressing cells” value [9] of the same molecule?
Answer: The value was “rapidly abolished”.

B3: SFRP2-FLAG: C-terminally FLAG-tagged SFRP2 produced by transfection in 293T cells (protein)
chain: B1 chain
modifications: left off: FLAG, C-terminal, kept
Question: With B3 as the molecule, how does the “co-immunoprecipitation with CXADR” value (CXADR) read?
Answer: Its value is “specifically co-immunoprecipitated with CXADR”.

Question: What about the “SFRP2-FLAG binding to Y79 cells” value (Y79 cells [10]) of the same molecule?
Answer: Its value is “bound to Y79 cells, and this binding was abolished by siRNA-mediated silencing of CXADR”.
